Data taken from ChEMBL document CHEMBL3085772, “Synthesis, biological evaluation and molecular modeling study of 5-trifluoromethyl-Δ²-pyrazoline and isomeric 5/3-trifluoromethylpyrazole derivatives as anti-inflammatory agents” (2013).

Assays:
Assay type in all cases: functional
Parameters in all cases: scale not given: the % may be the effect or the level left
Rattus norvegicus [1] = experiment: Antiinflammatory activity in Wistar albino rat assessed as reduction in carrageenan-induced paw edema at 50 mg/kg, po administered 30 mins prior to carrageenan challenge measured after 3 hrs by plethysmometer
In short: (§1)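 Rats housed under standard light and temperature with free food and water; food withdrawn 12 h before and during testing; six rats per group, control given tween 80. Oral dosing 30 min before subplantar injection of 0.1 mL 1% w/v carrageenan in normal saline into left hind paw. Paw volume read by plethysmometer at baseline and 1, 2, 3, 4 h; %AI = (Vc−Vt)/Vc×100.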

Rattus norvegicus [2] = experiment: Antiinflammatory activity in Wistar albino rat assessed as reduction in carrageenan-induced paw edema at 50 mg/kg, po administered 30 mins prior to carrageenan challenge measured after 1 hr by plethysmometer; in short: as §1
Rattus norvegicus [3] = experiment: Antiinflammatory activity in Wistar albino rat assessed as reduction in carrageenan-induced paw edema at 50 mg/kg, po administered 30 mins prior to carrageenan challenge measured after 4 hrs by plethysmometer; in short: as §1
Rattus norvegicus [4] = experiment: Antiinflammatory activity in Wistar albino rat assessed as reduction in carrageenan-induced paw edema at 50 mg/kg, po administered 30 mins prior to carrageenan challenge measured after 2 hrs by plethysmometer; in short: as §1
Rattus norvegicus [5] = experiment: Antiinflammatory activity in Wistar albino rat assessed as reduction in carrageenan-induced paw edema at 10 mg/kg, po administered 30 mins prior to carrageenan challenge measured after 2 hrs by plethysmometer; in short: as §1
Rattus norvegicus [6] = experiment: Antiinflammatory activity in Wistar albino rat assessed as reduction in carrageenan-induced paw edema at 10 mg/kg, po administered 30 mins prior to carrageenan challenge measured after 4 hrs by plethysmometer; in short: as §1
Rattus norvegicus [7] = experiment: Antiinflammatory activity in Wistar albino rat assessed as reduction in carrageenan-induced paw edema at 10 mg/kg, po administered 30 mins prior to carrageenan challenge measured after 3 hrs by plethysmometer; in short: as §1
Rattus norvegicus [8] = experiment: Antiinflammatory activity in Wistar albino rat assessed as reduction in carrageenan-induced paw edema at 10 mg/kg, po administered 30 mins prior to carrageenan challenge measured after 1 hr by plethysmometer; in short: as §1

Cc1cc(C)nc(-n2nc(C(F)(F)F)cc2C(F)(F)F)n1
Activity (Rattus norvegicus [1]): 57% | Activity (Rattus norvegicus [2]): 34% | Activity (Rattus norvegicus [3]): 44% | Activity (Rattus norvegicus [4]): 46%

Cc1cc(C)nc(-n2nc(C(F)(F)F)cc2-c2ccccc2)n1
Activity (Rattus norvegicus [1]): 62% | Activity (Rattus norvegicus [2]): 33% | Activity (Rattus norvegicus [3]): 51% | Activity (Rattus norvegicus [4]): 43%

Cc1cc(C)nc(-n2nc(-c3ccc(Cl)cc3)cc2C(F)(F)F)n1
Activity (Rattus norvegicus [1]): 58% | Activity (Rattus norvegicus [2]): 35% | Activity (Rattus norvegicus [3]): 53% | Activity (Rattus norvegicus [4]): 54%

Cc1cc(C)nc(-n2nc(-c3ccc(F)cc3)cc2C(F)(F)F)n1
Activity (Rattus norvegicus [1]): 55% | Activity (Rattus norvegicus [2]): 26% | Activity (Rattus norvegicus [3]): 49% | Activity (Rattus norvegicus [4]): 38%

Cc1cc(C)nc(-n2nc(-c3ccccc3)cc2C(F)(F)F)n1
Activity (Rattus norvegicus [1]): 59% | Activity (Rattus norvegicus [2]): 4.3% | Activity (Rattus norvegicus [3]): 56% | Activity (Rattus norvegicus [4]): 20%

Cc1cc(C)nc(-n2nc(-c3cccs3)cc2C(F)(F)F)n1
Activity (Rattus norvegicus [1]): 47% | Activity (Rattus norvegicus [2]): 8.6% | Activity (Rattus norvegicus [3]): 37% | Activity (Rattus norvegicus [4]): 18%

COc1ccc(-c2cc(C(F)(F)F)nn2-c2nc(C)cc(C)n2)cc1
Activity (Rattus norvegicus [1]): 72% | Activity (Rattus norvegicus [2]): 56% | Activity (Rattus norvegicus [3]): 61% | Activity (Rattus norvegicus [4]): 59%

Cc1cc(C)nc(N2N=C(C(F)(F)F)C[C@@]2(O)C(F)(F)F)n1
Activity (Rattus norvegicus [1]): 49% | Activity (Rattus norvegicus [2]): 42% | Activity (Rattus norvegicus [3]): 23% | Activity (Rattus norvegicus [4]): 44%

Cc1cc(C)nc(N2N=C(c3ccccc3)C[C@@]2(O)C(F)(F)F)n1
Activity (Rattus norvegicus [1]): 50% | Activity (Rattus norvegicus [2]): 44% | Activity (Rattus norvegicus [3]): 45% | Activity (Rattus norvegicus [4]): 47%

Cc1ccc(C2=NN(c3nc(C)cc(C)n3)[C@](O)(C(F)(F)F)C2)cc1
Activity (Rattus norvegicus [1]): 54% | Activity (Rattus norvegicus [2]): 32% | Activity (Rattus norvegicus [3]): 50% | Activity (Rattus norvegicus [4]): 35%

Cc1cc(C)nc(N2N=C(c3ccc(F)cc3)C[C@@]2(O)C(F)(F)F)n1
Activity (Rattus norvegicus [1]): 54% | Activity (Rattus norvegicus [2]): 49% | Activity (Rattus norvegicus [3]): 38% | Activity (Rattus norvegicus [4]): 51%

Cc1cc(C)nc(N2N=C(c3ccc(Cl)cc3)C[C@@]2(O)C(F)(F)F)n1
Activity (Rattus norvegicus [1]): 59% | Activity (Rattus norvegicus [2]): 5.7% | Activity (Rattus norvegicus [3]): 45% | Activity (Rattus norvegicus [4]): 50%

Cc1ccc(-c2cc(C(F)(F)F)nn2-c2nc(C)cc(C)n2)cc1
Activity (Rattus norvegicus [1]): 69% | Activity (Rattus norvegicus [2]): 48% | Activity (Rattus norvegicus [3]): 53% | Activity (Rattus norvegicus [4]): 55%

Cc1cc(C)nc(-n2nc(C(F)(F)F)cc2-c2ccc(F)cc2)n1
Activity (Rattus norvegicus [1]): 67% | Activity (Rattus norvegicus [2]): 29% | Activity (Rattus norvegicus [3]): 58% | Activity (Rattus norvegicus [4]): 59%

Cc1cc(C)nc(-n2nc(C(F)(F)F)cc2-c2ccc(Cl)cc2)n1
Activity (Rattus norvegicus [1]): 76% | Activity (Rattus norvegicus [2]): 55% | Activity (Rattus norvegicus [3]): 63% | Activity (Rattus norvegicus [4]): 64%

COc1ccc2c(c1)c(CC(=O)O)c(C)n2C(=O)c1ccc(Cl)cc1 [INDOMETHACIN]
Activity (Rattus norvegicus [5]): 75% | Activity (Rattus norvegicus [6]): 74% | Activity (Rattus norvegicus [7]): 78% | Activity (Rattus norvegicus [8]): 69%
